Measurements: ChEMBL document CHEMBL4725388, “Characterization of Aminobenzylphenols as Protein Disulfide Isomerase Inhibitors in Glioblastoma Cell Lines” (J Med Chem, 2020)

Experiments:
[1] = target: Protein disulfide-isomerase (Homo sapiens, UniProt P07237); assay: Inhibition of recombinant human wild-type N-terminal His-tagged PDIA1 expressed in Escherichia coli strain BL21(DE3) using bovine insulin as substrate preincubated for 1 hr followed by substrate addition
Outline: (§1)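 IC50 from dose-response curves; PDI reductase assay for enzyme, MTT in U-87 MG cells for cytotoxicity; mean ± SD of at least three independent experiments.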

[2] = test system: U-87 MG; assay: Cytotoxicity against human U-87 MG cells assessed as growth inhibition measured after 72 hrs by MTT assay; format: functional, cell-based, U-87MG ATCC; outline: as §1

Sequence of Protein disulfide-isomerase (P07237 whole entry): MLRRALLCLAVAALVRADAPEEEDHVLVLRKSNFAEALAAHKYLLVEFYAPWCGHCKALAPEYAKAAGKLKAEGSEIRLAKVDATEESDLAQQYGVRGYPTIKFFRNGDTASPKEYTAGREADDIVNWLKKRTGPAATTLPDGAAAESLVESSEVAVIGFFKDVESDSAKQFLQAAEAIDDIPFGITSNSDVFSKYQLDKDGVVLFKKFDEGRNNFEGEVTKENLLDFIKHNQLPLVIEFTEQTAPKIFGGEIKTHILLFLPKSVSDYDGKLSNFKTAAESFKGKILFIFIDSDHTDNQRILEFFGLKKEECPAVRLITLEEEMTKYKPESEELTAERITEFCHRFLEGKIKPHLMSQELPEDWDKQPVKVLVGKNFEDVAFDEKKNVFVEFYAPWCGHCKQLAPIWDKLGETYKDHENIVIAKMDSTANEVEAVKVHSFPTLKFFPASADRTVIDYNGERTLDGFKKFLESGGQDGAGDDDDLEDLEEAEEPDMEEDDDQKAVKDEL

SMILES	IC50 [1] [µM]	IC50 [2] [µM]
Oc1c(C(c2ccc(F)cc2)N2CCCCC2)ccc2cncnc12 (stereo unspecified)	4.86	–
Cc1ccnc(NC(c2ccccc2C)c2ccc3cccnc3c2O)c1 (stereo unspecified)	> 40	> 10
Oc1cc2c(cc1C(Nc1ncccn1)c1ccc(F)cc1)OCO2 (stereo unspecified)	12.7	> 10
Oc1ccc2[nH]ncc2c1C(c1ccc(-c2cncnc2)cc1)N1CCCCC1 (stereo unspecified)	0.83	–
O=[N+]([O-])c1ccc(C(c2c(O)ccc3[nH]ncc23)N2CCCCC2)cc1 (stereo unspecified)	0.52	–
Oc1ccc2ncccc2c1C(c1ccc(F)cc1)N1CCCCC1 (stereo unspecified)	> 30	–
CNC(=O)NC(c1ccc2c(c1)OCO2)c1cc2c(cc1O)OCO2 (stereo unspecified)	> 40	> 10
Cc1ccnc(NC(c2cc(C)ccc2C)c2ccc3cccnc3c2O)c1 (stereo unspecified)	> 40	> 10
Oc1ccc2nccnc2c1C(c1ccc(F)cc1)N1CCCCC1 (stereo unspecified)	> 100	–
CNC(=O)NC(c1ccc(F)cc1)c1cc2c(cc1O)OCO2 (stereo unspecified)	> 30	> 10
CC(=O)c1cc2ccc(C(c3ccc(F)cc3)N3CCCCC3)c(O)c2o1 (stereo unspecified)	1.23	–
Oc1cc2c(cc1C(c1ccc(F)cc1)n1ccnc1)OCO2 (stereo unspecified)	0.67	> 10
Cc1ccc(C(Nc2ccccn2)c2ccc3cccnc3c2O)cc1 (stereo unspecified)	0.46	> 10
Cc1ccnc(NC(c2ccc(C(F)(F)F)cc2)c2ccc3cccnc3c2O)c1 (stereo unspecified)	26.5	2.1
COc1cccc(C(Nc2ccccn2)c2ccc3cccnc3c2O)c1 (stereo unspecified)	2.86	11.9
COc1ccc(C(c2cc3c(cc2O)OCO3)N2CCCCC2)c(OC)c1 (stereo unspecified)	2.59	> 30
Oc1ccc2scnc2c1C(c1ccc(F)cc1)N1CCCCC1 (stereo unspecified)	> 100	–
CN(C)c1cccc(C(c2ccc(F)cc2)N2CCCCC2)c1O (stereo unspecified)	> 30	–
COc1ccc(C(Nc2ncccn2)c2cc3c(cc2O)OCO3)cc1 (stereo unspecified)	1.3	> 10
Oc1ccc2cnccc2c1C(c1ccc(F)cc1)N1CCCCC1 (stereo unspecified)	> 100	–
COc1ccc(C(c2cc3c(cc2O)OCO3)N2CCCCC2)cc1OC (stereo unspecified)	0.96	24.8
Oc1c(C(c2ccc(F)cc2)N2CCCCC2)ccc2cnccc12 (stereo unspecified)	0.61	–
COc1cccc(C(c2cc3c(cc2O)OCO3)N2CCOCC2)c1O (stereo unspecified)	0.9	> 10
Oc1c(C(Nc2ccccn2)c2ccccc2Cl)ccc2cccnc12 (stereo unspecified)	0.5	9.4
Oc1ccc(C(c2cc3c(cc2O)OCO3)N2CCNCC2)cc1 (stereo unspecified)	0.68	> 30

SMILES	IC50 [1] [µM]	IC50 [2] [µM]
Cc1ccnc(NC(c2ccc3cccnc3c2O)c2c(Cl)cccc2Cl)c1 (stereo unspecified)	> 40	7.2
Oc1c(C(Nc2ccccn2)c2c(Cl)cccc2Cl)ccc2cccnc12 (stereo unspecified)	1.89	6.9
Oc1ccc2[nH]ccc2c1C(c1ccc(F)cc1)N1CCCCC1 (stereo unspecified)	1.81	–
Oc1c(C(c2ccc(F)cc2)N2CCCCC2)ccc2ccoc12 (stereo unspecified)	0.56	–
Oc1c(C(c2ccc(F)cc2)N2CCCCC2)ccc2c1OCO2 (stereo unspecified)	2.83	–
COc1cccc(C(c2cc3c(cc2O)OC(F)(F)O3)N2CCOCC2)c1OC (stereo unspecified)	0.51	–
COc1cc(C(c2cc3c(cc2O)OCO3)N2CCCCC2)cc(OC)c1OC (stereo unspecified)	0.7	> 10
COc1ccc(C(c2cc3c(cc2O)OCO3)N2CCCCC2)cc1 (stereo unspecified)	0.88	28.3
O=C(O)c1ccccc1NC(c1ccccc1)c1ccc2cccnc2c1O (stereo unspecified)	1.48	> 10
COc1ccccc1NC(c1ccccc1)c1ccc2cccnc2c1O (stereo unspecified)	0.39	> 10
Oc1c(C(Nc2ccccn2)c2ccccc2F)ccc2cccnc12 (stereo unspecified)	0.47	> 10
Oc1ccc2ccncc2c1C(c1ccc(F)cc1)N1CCCCC1 (stereo unspecified)	10.2	–
COc1ccc(C(c2cc3c(cc2O)OCO3)n2ccnc2)cc1 (stereo unspecified)	0.62	> 10
Cc1ccnc(NC(c2ccccc2Cl)c2ccc3cccnc3c2O)c1 (stereo unspecified)	> 40	9.9
Oc1cccc(C(Nc2ccccn2)c2ccc3cccnc3c2O)c1Cl (stereo unspecified)	0.37	> 10
Oc1cc2c(cc1C(c1ccc(F)cc1)N1CCCCC1)NCC2 (stereo unspecified)	7.01	–
Oc1cc2c(cc1C(Nc1ncccn1)c1ccc3c(c1)OCO3)OCO2 (stereo unspecified)	1.18	> 10
Oc1c(C(c2ccc3c(c2)CCC3)N2CCCCC2)ccc2ccoc12 (stereo unspecified)	0.41	–
Oc1cc(F)ccc1C(c1ccc2ccoc2c1O)N1CCCCC1 (stereo unspecified)	1.07	–
Oc1c(C(c2ccc(F)cc2)N2CCCCC2)ccc2nccnc12 (stereo unspecified)	0.66	–
Oc1cc2c(cc1C(c1ccc(F)cc1)N1CCCCC1)OCCO2 (stereo unspecified)	0.67	–
Oc1ccc2[nH]ncc2c1C(c1ccc(C(F)(F)F)cc1)N1CCCCC1 (stereo unspecified)	0.71	–
Oc1cc2c(cc1C(c1ccc(F)cc1)N1CCCCC1)CCCC2 (stereo unspecified)	> 100	–
Oc1c(C(c2ccc(F)cc2)N2CCCCC2)ccc2scnc12 (stereo unspecified)	0.57	–
Oc1c(C(c2ccc(F)cc2)N2CCCCC2)ccc2c1CCC2 (stereo unspecified)	> 10	–

The next compounds have a lower IC50 [1] than those just listed; values first:

IC50 [1] [µM]	SMILES	IC50 [2] [µM]
0.15	O=[N+]([O-])c1ccc(NC(c2ccccc2)c2ccc3cccnc3c2O)cc1 (stereo unspecified)	> 10
0.23	COc1cc(C(c2cc3c(cc2O)OCO3)N2CCOCC2)ccc1O (stereo unspecified)	27.1
< 0.2	CN(C)c1ccc(C(c2cc3c(cc2O)OCO3)N2CCCC2)cc1 (stereo unspecified)	> 30
0.18	COc1cc(C(Nc2ccc(C)cn2)c2ccc3cccnc3c2O)cc(OC)c1O (stereo unspecified)	7.4
0.13	COc1ccc(C(c2cc3c(cc2O)OCO3)N2CCOCC2)cc1 (stereo unspecified)	> 10
0.33	COc1ccccc1C(c1cc2c(cc1O)OCO2)N1CCOCC1 (stereo unspecified)	27.7
< 0.2	Oc1c(C(c2ccc3c(c2)OC(F)(F)O3)N2CCCCC2)ccc2ccoc12 (stereo unspecified)	–
0.35	Oc1ccc2[nH]ncc2c1C(c1ccc(F)cc1)N1CCCCC1 (stereo unspecified)	–
< 0.2	Oc1cc2c(cc1C(c1ccc(F)cc1)N1CCCC1)OCO2 (stereo unspecified)	> 30
0.17	CCc1ccc(C(Nc2ccccn2)c2ccc3cccnc3c2O)cc1 (stereo unspecified)	9.3
0.34	Oc1ccc2[nH]ncc2c1C(c1ccc(-c2nccs2)cc1)N1CCCCC1 (stereo unspecified)	–
0.23	Oc1cc2c(cc1C(c1ccc(F)cc1)N1CCOCC1)OCO2 (stereo unspecified)	> 30
0.34	Oc1ccccc1C(c1cc2c(cc1O)OCO2)N1CCOCC1 (stereo unspecified)	> 30
0.19	Cc1cc(C)c(C(Nc2ccccn2)c2ccc3cccnc3c2O)c(C)c1 (stereo unspecified)	10
0.092	Oc1cc2c(cc1C(c1ccc(Cl)cc1)N1CCOCC1)OCO2 (stereo unspecified)	> 30
0.3	Oc1c(C(c2ccc(C(F)(F)F)cc2)N2CCCCC2)ccc2ccoc12 (stereo unspecified)	–
0.17	COc1cc(C(Nc2ccccn2)c2cc3c(cc2O)OCO3)cc(OC)c1O (stereo unspecified)	> 10
0.072	Oc1cc2c(cc1C(Nc1ccccn1)c1ccc3c(c1)OCO3)OCO2 (stereo unspecified)	> 10
0.15	COc1ccc(C(Nc2cc(C)ccn2)c2ccc3cccnc3c2O)cc1O (stereo unspecified)	> 10
0.023	Oc1cc2c(cc1C(c1ccc3c(c1)OCO3)N1CCCC1)OCO2 (stereo unspecified)	> 30
< 0.2	Oc1cc2c(cc1C(c1ccc3c(c1)OCO3)N1CCOCC1)OCO2 (stereo unspecified)	> 30
0.29	Oc1ccc2[nH]ncc2c1C(c1ccc(-n2cccc2)cc1)N1CCCCC1 (stereo unspecified)	–
0.29	Oc1c(C(c2ccc(F)cc2)N2CCCCC2)ccc2c1OCCO2 (stereo unspecified)	–
